Legend:
Assay type in all cases: functional
Details in all cases: read-out: GI
[1] = test system: SK-MEL-2; test: Antitumor activity against human SK-MEL-2 cells assessed as growth inhibition at 10 uM relative to control
Outline: (§1)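 After drug addition, plates were incubated 48 h at 37 °C under 5% CO2. Adherent cells were fixed with cold TCA (10% final, 60 min, 4 °C) and suspension cells with 16% final TCA. Staining used 0.4% SRB in 1% acetic acid, solubilized in 10 mM trizma, read at A515. Percent growth was calculated from time-zero, control and treated absorbances.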

[2] = test system: SK-MEL-5; test: Antitumor activity against human SK-MEL-5 cells assessed as growth inhibition at 10 uM relative to control
Outline: (§2)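 Drug exposure 48 h at 37 °C, 5% CO2. Adherent cells fixed with cold TCA (10% final), suspension cells with TCA (16% final). Stained with 0.4% SRB in 1% acetic acid, dissolved in 10 mM Tris, A515. Growth relative to time-zero and untreated control.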

[3] = test system: SK-OV-3; test: Antitumor activity against human SK-OV-3 cells assessed as growth inhibition at 10 uM relative to control; outline: as §2
[4] = test system: HCC 2998; test: Antitumor activity against human HCC 2998 cells assessed as growth inhibition at 10 uM relative to control; outline: as §1
[5] = test system: Hs-578T; test: Antitumor activity against human Hs-578T cells assessed as growth inhibition at 10 uM relative to control; outline: as §1
[6] = test system: SR; test: Antitumor activity against human SR cells assessed as growth inhibition at 10 uM relative to control; outline: as §2
[7] = test system: U-251; test: Antitumor activity against human U-251 cells assessed as growth inhibition at 10 uM relative to control; outline: as §2
[8] = test system: HCT-15; test: Antitumor activity against human HCT-15 cells assessed as growth inhibition at 10 uM relative to control; outline: as §1
[9] = test system: A549; test: Antitumor activity against human A549 cells assessed as growth inhibition at 10 uM relative to control; outline: as §1
[10] = test system: IGROV-1; test: Antitumor activity against human IGROV-1 cells assessed as growth inhibition at 10 uM relative to control; outline: as §1
[11] = test system: OVCAR-5; test: Antitumor activity against human OVCAR-5 cells assessed as growth inhibition at 10 uM relative to control; outline: as §1
[12] = test system: SNB-75; test: Antitumor activity against human SNB-75 cells assessed as growth inhibition at 10 uM relative to control; outline: as §2
[13] = test system: MDA-MB-231; test: Antitumor activity against human MDA-MB-231 cells assessed as growth inhibition at 10 uM relative to control; outline: as §1
[14] = test system: RXF 393; test: Antitumor activity against human RXF 393 cells assessed as growth inhibition at 10 uM relative to control; outline: as §1
[15] = test system: NCI-H322M; test: Antitumor activity against human NCI-H322M cells assessed as growth inhibition at 10 uM relative to control; outline: as §1
[16] = test system: NCI-H226; test: Antitumor activity against human NCI-H226 cells assessed as growth inhibition at 10 uM relative to control; outline: as §1
[17] = test system: OVCAR-3; test: Antitumor activity against human OVCAR-3 cells assessed as growth inhibition at 10 uM relative to control; outline: as §1
[18] = test system: 786-0; test: Antitumor activity against human 786-0 cells assessed as growth inhibition at 10 uM relative to control; outline: as §1
[19] = test system: DU-145; test: Antitumor activity against human DU-145 cells assessed as growth inhibition at 10 uM relative to control; outline: as §1
[20] = test system: SF-539; test: Antitumor activity against human SF-539 cells assessed as growth inhibition at 10 uM relative to control; outline: as §1
[21] = test system: HOP-92; test: Antitumor activity against human HOP-92 cells assessed as growth inhibition at 10 uM relative to control; outline: as §1
[22] = test system: M14; test: Antitumor activity against human M14 cells assessed as growth inhibition at 10 uM relative to control; outline: as §1
[23] = test system: MOLT-4; test: Antitumor activity against human MOLT-4 cells assessed as growth inhibition at 10 uM relative to control; outline: as §1
[24] = test system: NCI-H23; test: Antitumor activity against human NCI-H23 cells assessed as growth inhibition at 10 uM relative to control; outline: as §1
[25] = test system: SF-295; test: Antitumor activity against human SF-295 cells assessed as growth inhibition at 10 uM relative to control; outline: as §1
[26] = test system: A498; test: Antitumor activity against human A498 cells assessed as growth inhibition at 10 uM relative to control; outline: as §1
[27] = test system: HOP-62; test: Antitumor activity against human HOP-62 cells assessed as growth inhibition at 10 uM relative to control; outline: as §1
[28] = test system: COLO 205; test: Antitumor activity against human COLO 205 cells assessed as growth inhibition at 10 uM relative to control; outline: as §1
[29] = test system: UO-31; test: Antitumor activity against human UO-31 cells assessed as growth inhibition at 10 uM relative to control; outline: as §2
[30] = test system: UACC-257; test: Antitumor activity against human UACC-257 cells assessed as growth inhibition at 10 uM relative to control; outline: as §2
[31] = test system: K562; test: Antitumor activity against human K562 cells assessed as growth inhibition at 10 uM relative to control; outline: as §1
[32] = test system: TK-10; test: Antitumor activity against human TK-10 cells assessed as growth inhibition at 10 uM relative to control; outline: as §2
[33] = test system: HCT-116; test: Antitumor activity against human HCT-116 cells assessed as growth inhibition at 10 uM relative to control; outline: as §1
[34] = test system: BT-549; test: Antitumor activity against human BT-549 cells assessed as growth inhibition at 10 uM relative to control; outline: as §1
[35] = test system: OVCAR-4; test: Antitumor activity against human OVCAR-4 cells assessed as growth inhibition at 10 uM relative to control; outline: as §1
[36] = test system: SNB-19; test: Antitumor activity against human SNB-19 cells assessed as growth inhibition at 10 uM relative to control; outline: as §2
[37] = test system: NCI-H522; test: Antitumor activity against human NCI-H522 cells assessed as growth inhibition at 10 uM relative to control; outline: as §1
[38] = test system: EKVX; test: Antitumor activity against human EKVX cells assessed as growth inhibition at 10 uM relative to control; outline: as §1
[39] = test system: LOX IMVI; test: Antitumor activity against human LOX IMVI cells assessed as growth inhibition at 10 uM relative to control; outline: as §1
[40] = test system: CAKI-1; test: Antitumor activity against human CAKI-1 cells assessed as growth inhibition at 10 uM relative to control; outline: as §1
[41] = test system: PC-3; test: Antitumor activity against human PC-3 cells assessed as growth inhibition at 10 uM relative to control; outline: as §1
[42] = test system: HL-60; test: Antitumor activity against human HL-60 cells assessed as growth inhibition at 10 uM relative to control; outline: as §1
[43] = test system: OVCAR-8; test: Antitumor activity against human OVCAR-8 cells assessed as growth inhibition at 10 uM relative to control; outline: as §1
[44] = test system: MDA-MB-435; test: Antitumor activity against human MDA-MB-435 cells assessed as growth inhibition at 10 uM relative to control; outline: as §1
[45] = test system: MCF7; test: Antitumor activity against human MCF7 cells assessed as growth inhibition at 10 uM relative to control; outline: as §1
[46] = test system: SF-268; test: Antitumor activity against human SF-268 cells assessed as growth inhibition at 10 uM relative to control; outline: as §1

Compound: CSc1nc(-c2ccc(Cl)cc2)c(C#N)c(N2CCOCC2)n1
- inhibition of growth at 10 µM [1]: < 1%
- inhibition of growth at 10 µM [2]: < 1%
- inhibition of growth at 10 µM [3]: 11%
- inhibition of growth at 10 µM [4]: < 1%
- inhibition of growth at 10 µM [5]: < 1%
- inhibition of growth at 10 µM [6]: 22.7%
- inhibition of growth at 10 µM [7]: < 1%
- inhibition of growth at 10 µM [8]: < 1%
- inhibition of growth at 10 µM [9]: 10.8%
- inhibition of growth at 10 µM [10]: 11.8%
- inhibition of growth at 10 µM [11]: < 1%
- inhibition of growth at 10 µM [12]: 47.8%
- inhibition of growth at 10 µM [13]: < 1%
- inhibition of growth at 10 µM [14]: < 1%
- inhibition of growth at 10 µM [15]: < 1%
- inhibition of growth at 10 µM [16]: 17.5%
- inhibition of growth at 10 µM [17]: < 1%
- inhibition of growth at 10 µM [18]: 11%
- inhibition of growth at 10 µM [19]: < 1%
- inhibition of growth at 10 µM [20]: < 1%
- inhibition of growth at 10 µM [21]: 21.1%
- inhibition of growth at 10 µM [22]: < 1%
- inhibition of growth at 10 µM [23]: < 1%
- inhibition of growth at 10 µM [24]: 10.8%
- inhibition of growth at 10 µM [25]: < 1%
- inhibition of growth at 10 µM [26]: 54.3%
- inhibition of growth at 10 µM [27]: 15.7%
- inhibition of growth at 10 µM [28]: < 1%
- inhibition of growth at 10 µM [29]: 27.1%
- inhibition of growth at 10 µM [30]: < 1%
- inhibition of growth at 10 µM [31]: 19.9%
- inhibition of growth at 10 µM [32]: < 1%
- inhibition of growth at 10 µM [33]: < 1%
- inhibition of growth at 10 µM [34]: 21.8%
- inhibition of growth at 10 µM [35]: 18.2%
- inhibition of growth at 10 µM [36]: 20.1%
- inhibition of growth at 10 µM [37]: 30.2%
- inhibition of growth at 10 µM [38]: 15.1%
- inhibition of growth at 10 µM [39]: < 1%
- inhibition of growth at 10 µM [40]: 13.7%
- inhibition of growth at 10 µM [41]: < 1%
- inhibition of growth at 10 µM [42]: < 1%
- inhibition of growth at 10 µM [43]: < 1%
- inhibition of growth at 10 µM [44]: < 1%
- inhibition of growth at 10 µM [45]: 1%
- inhibition of growth at 10 µM [46]: 13.9%

Compound: N#Cc1c(-c2ccc(Cl)cc2)nc(N/N=C2/C(=O)Nc3ccc(Cl)cc32)nc1N1CCOCC1
- inhibition of growth at 10 µM [1]: < 1%
- inhibition of growth at 10 µM [2]: < 1%
- inhibition of growth at 10 µM [3]: < 1%
- inhibition of growth at 10 µM [4]: < 1%
- inhibition of growth at 10 µM [5]: < 1%
- inhibition of growth at 10 µM [6]: < 1%
- inhibition of growth at 10 µM [7]: < 1%
- inhibition of growth at 10 µM [8]: 1%
- inhibition of growth at 10 µM [9]: < 1%
- inhibition of growth at 10 µM [10]: < 1%
- inhibition of growth at 10 µM [11]: < 1%
- inhibition of growth at 10 µM [12]: 31.3%
- inhibition of growth at 10 µM [13]: 17.1%
- inhibition of growth at 10 µM [14]: < 1%
- inhibition of growth at 10 µM [15]: < 1%
- inhibition of growth at 10 µM [16]: 10.5%
- inhibition of growth at 10 µM [17]: < 1%
- inhibition of growth at 10 µM [18]: < 1%
- inhibition of growth at 10 µM [19]: < 1%
- inhibition of growth at 10 µM [20]: < 1%
- inhibition of growth at 10 µM [21]: 10.5%
- inhibition of growth at 10 µM [22]: < 1%
- inhibition of growth at 10 µM [23]: < 1%
- inhibition of growth at 10 µM [24]: 15.2%
- inhibition of growth at 10 µM [25]: < 1%
- inhibition of growth at 10 µM [26]: 26.9%
- inhibition of growth at 10 µM [27]: < 1%
- inhibition of growth at 10 µM [28]: 1%
- inhibition of growth at 10 µM [29]: 32.5%
- inhibition of growth at 10 µM [30]: < 1%
- inhibition of growth at 10 µM [31]: < 1%
- inhibition of growth at 10 µM [32]: < 1%
- inhibition of growth at 10 µM [33]: < 1%
- inhibition of growth at 10 µM [34]: < 1%
- inhibition of growth at 10 µM [35]: < 1%
- inhibition of growth at 10 µM [36]: < 1%
- inhibition of growth at 10 µM [37]: < 1%
- inhibition of growth at 10 µM [38]: 13.9%
- inhibition of growth at 10 µM [39]: 16.8%
- inhibition of growth at 10 µM [40]: < 1%
- inhibition of growth at 10 µM [41]: < 1%
- inhibition of growth at 10 µM [42]: < 1%
- inhibition of growth at 10 µM [43]: < 1%
- inhibition of growth at 10 µM [44]: < 1%
- inhibition of growth at 10 µM [45]: 1%
- inhibition of growth at 10 µM [46]: < 1%
